Measurements pooled from the literature.
Target: Serine/threonine-protein kinase WNK1 (WNK1, Homo sapiens, UniProt Q9H4A3)

| Compound | effect on | mode | method | concentration | endpoint | result |
| --- | --- | --- | --- | --- | --- | --- |
| C[C@@H]1CN(c2cc(-c3n[nH]c4ccc(OC5(C)CC5)cc34)ncn2)C[C@H](C)O1 | cell-free assay | – | competition with immobilised ligand | 0.1 µM | remaining binding | 89% |
| Cn1cncc1C1=CN(c2ncnc3[nH]cnc23)CCS1 | enzyme activity | inhibitor | radiometric | 2 µM | inhibition | 10.7% |
| COc1cc(Nc2cnc(C#N)c(O[C@H](C)CN(C)C)n2)ncc1-c1cnn(C)c1 | enzyme activity | inhibitor | radiometric | 10 µM | remaining activity | 75% |
| Cc1sc(C(=O)NC2COC2)cc1-n1cc(NC(=O)Nc2c(F)cccc2Cl)cn1 | enzyme activity | inhibitor | – | 10 µM | remaining activity | 88.9% |
| Nc1ncnc2occ(-c3ccc(NC(=O)Nc4cc(C(F)(F)F)ccc4F)cc3)c12 | cell-free assay | inhibitor | – | 20 µM | remaining signal | 87% |
| COc1cc(/C=C/C(=O)CC(=O)/C=C/c2ccc(O)c(OC)c2)ccc1O | enzyme activity | inhibitor | – | 1 µM | activity vs control | 98% |
| Cn1cc(Cl)c2c(Oc3c(F)cc(Nc4cc(Cl)nc(N)n4)cc3F)ccnc21 | cell-free assay | – | competition with immobilised ligand | 0.1 µM | remaining binding | 98% |
| C[C@@H]1CCN(c2nccc(-c3cnn4ncccc34)n2)C1 | binding | – | – | 1 µM | remaining binding | 92% |
| CO[C@@H](C)c1c(Nc2ccc([C@H](N(C)C(=O)C3CCS(=O)(=O)CC3)C(F)(F)F)cc2)cnc2cc(Cl)nn12 | cell-free assay | – | competition with immobilised ligand | 1 µM | remaining binding | 100% |
| O=C(CSc1nc2nccnc2c(=O)n1CCc1ccccc1)Nc1nccs1 | enzyme activity | inhibitor | – | 10 µM | inhibition | 1% |
| O=C(Nc1cnn(-c2csc(C(=O)NC3COC3)c2)c1)Nc1c(F)cccc1Cl | enzyme activity | inhibitor | – | 5 µM | remaining activity | 93.3% |
| CN(c1nccc(-c2cnn3ncccc23)n1)C1CC1 | binding | – | – | 1 µM | remaining binding | 100% |
| CN(c1ccnc(CNc2nc(Nc3ccc4c(c3)CC(=O)N4)ncc2C(F)(F)F)n1)S(C)(=O)=O | cell-free assay | – | competition with immobilised ligand | 1 µM | remaining binding | 87% |
| CC(C)(C)c1nc2c(s1)c1nc(N)ncc1c1ccc(NS(=O)(=O)c3c(F)cccc3F)c(F)c12 | enzyme activity | inhibitor | radiometric | 1 µM | remaining activity | 103% |
| CCCCN(CCCC)C(=O)CN1C[C@@H](c2cc(OC)c3c(c2)OCO3)[C@H](C(=O)O)[C@H]1CC(C)(C)CCC | cell-free assay | – | competition with immobilised ligand | 1 µM | remaining binding | 96.8% |
| FC(F)(F)Oc1cccc(-c2cnc3ccc(-c4ccncc4)nn23)c1 | enzyme activity | inhibitor | radiometric | 1 µM | activity vs control | 105% |
